Experimental data from ChEMBL document CHEMBL4359823, “Switching on the activity of 1,5-diaryl-pyrrole derivatives against drug-resistant ESKAPE bacteria: Structure-activity relationships and mode of action studies” (Eur J Med Chem, 2019).
Converted amounts (≈) assume the structure as drawn.

Assays:
Type in all cases: functional
Enterococcus faecalis [1] = experiment: Antibacterial activity against vancomycin resistant Enterococcus faecalis NCTC12204 measured after overnight incubation by microbroth dilution method
Method in brief: (§1)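 Microbroth dilution: DMSO stocks diluted in water, 2-fold series. Overnight TSB cultures back-diluted to OD 0.01 and mixed 1:1 with compound. Incubated overnight at 37 °C; MIC taken as lowest concentration without visible growth (<0.1 OD600). Run in duplicate; matching DMSO levels checked for effect on growth.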

Enterococcus faecalis [2] = experiment: Antibacterial activity against vancomycin resistant Enterococcus faecalis NCTC12201 measured after overnight incubation by microbroth dilution method; method in brief: as §1
Enterococcus faecalis [3] = experiment: Antibacterial activity against vancomycin sensitive Enterococcus faecalis NCTC775 measured after overnight incubation by microbroth dilution method; method in brief: as §1
Staphylococcus aureus [4] = experiment: Antibacterial activity against methicillin-resistant Staphylococcus aureus EMRSA15 measured after overnight incubation by microbroth dilution method; method in brief: as §1
Staphylococcus aureus [5] = experiment: Antibacterial activity against methicillin-sensitive Staphylococcus aureus ATCC 9144 measured after overnight incubation by microbroth dilution method; method in brief: as §1
Staphylococcus aureus [6] = experiment: Antibacterial activity against methicillin-resistant Staphylococcus aureus MRSA252 measured after overnight incubation by microbroth dilution method; method in brief: as §1
Staphylococcus aureus [7] = experiment: Antibacterial activity against methicillin sensitive Staphylococcus aureus NCTC 6571 measured after overnight incubation by microbroth dilution method; method in brief: as §1
Staphylococcus aureus [8] = experiment: Antibacterial activity against methicillin resistant Staphylococcus aureus NCTC13616 measured after overnight incubation by microbroth dilution method; method in brief: as §1
Staphylococcus aureus [9] = experiment: Antibacterial activity against methicillin resistant Staphylococcus aureus NCTC13277 measured after overnight incubation by microbroth dilution method; method in brief: as §1
Klebsiella pneumoniae [10] = experiment: Antibacterial activity against Klebsiella pneumoniae NCTC13368 measured after overnight incubation by microbroth dilution method
Method in brief: (§2)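 Microbroth dilution MIC. Compound DMSO stocks were diluted in water as a 2-fold series. Overnight TSB cultures were back-diluted to OD 0.01 and mixed 1:1 with compound. Plates were incubated overnight at 37 °C. MIC was the lowest concentration without visible growth (<0.1 OD600), run in duplicate.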

Klebsiella pneumoniae [11] = experiment: Antibacterial activity against Klebsiella pneumoniae M6 measured after overnight incubation by microbroth dilution method; method in brief: as §2
Acinetobacter baumannii [12] = experiment: Antibacterial activity against Acinetobacter baumannii AYE measured after overnight incubation by microbroth dilution method; method in brief: as §2
Acinetobacter baumannii [13] = experiment: Antibacterial activity against Acinetobacter baumannii ATCC 17978 measured after overnight incubation by microbroth dilution method; method in brief: as §2
Pseudomonas aeruginosa [14] = experiment: Antibacterial activity against Pseudomonas aeruginosa PAO1 measured after overnight incubation by microbroth dilution method; method in brief: as §2
Pseudomonas aeruginosa [15] = experiment: Antibacterial activity against Pseudomonas aeruginosa NCTC13437 measured after overnight incubation by microbroth dilution method; method in brief: as §2
Escherichia coli = experiment: Antibacterial activity against Escherichia coli NCTC12923 measured after overnight incubation by microbroth dilution method; method in brief: as §2

## Cc1cc(CN2CCN(C3C4CC5CC(C4)CC3C5)CC2)c(C)n1-c1ccccc1F (stereo not drawn)
Enterococcus faecalis [1]
  MIC: 32 mg/L (≈ 75.9 µM)
Enterococcus faecalis [2]
  MIC: 32 mg/L (≈ 75.9 µM)
Enterococcus faecalis [3]
  MIC: 32 mg/L (≈ 75.9 µM)
Staphylococcus aureus [4]
  MIC: 32 mg/L (≈ 75.9 µM)
Staphylococcus aureus [5]
  MIC: 32 mg/L (≈ 75.9 µM)
Staphylococcus aureus [6]
  MIC: 32 mg/L (≈ 75.9 µM)

## Cc1cc(CNCc2ccccc2)c(C)n1-c1ccc(F)cc1
Enterococcus faecalis [1]
  MIC: 32 mg/L (≈ 104 µM)
Enterococcus faecalis [2]
  MIC: 64 mg/L (≈ 208 µM)
Enterococcus faecalis [3]
  MIC: 64 mg/L (≈ 208 µM)
Staphylococcus aureus [4]
  MIC: > 128 mg/L
Staphylococcus aureus [5]
  MIC: > 128 mg/L
Staphylococcus aureus [6]
  MIC: 64 mg/L (≈ 208 µM)

## Cc1cc(CNCc2ccc(Cl)cc2)c(C)n1-c1ccc(Cl)cc1
Enterococcus faecalis [1]
  MIC: 8 mg/L (≈ 22.3 µM)
Enterococcus faecalis [2]
  MIC: 16 mg/L (≈ 44.5 µM)
Enterococcus faecalis [3]
  MIC: 32 mg/L (≈ 89.1 µM)
Staphylococcus aureus [4]
  MIC: 32 mg/L (≈ 89.1 µM)
Staphylococcus aureus [5]
  MIC: 32 mg/L (≈ 89.1 µM)
Staphylococcus aureus [6]
  MIC: 32 mg/L (≈ 89.1 µM)

## Cc1ccc(CNCc2cc(C)n(-c3ccc(Cl)cc3)c2C)cc1
Enterococcus faecalis [1]
  MIC: 32 mg/L (≈ 94.4 µM)
Enterococcus faecalis [2]
  MIC: 64 mg/L (≈ 189 µM)
Enterococcus faecalis [3]
  MIC: 64 mg/L (≈ 189 µM)
Staphylococcus aureus [4]
  MIC: 64 mg/L (≈ 189 µM)
Staphylococcus aureus [5]
  MIC: 64 mg/L (≈ 189 µM)
Staphylococcus aureus [6]
  MIC: 64 mg/L (≈ 189 µM)

## Cc1cc(CNOCc2ccccc2)c(C)n1-c1ccc(F)cc1
Enterococcus faecalis [1]
  MIC: > 64 mg/L
Enterococcus faecalis [2]
  MIC: > 64 mg/L
Enterococcus faecalis [3]
  MIC: > 64 mg/L
Staphylococcus aureus [4]
  MIC: > 64 mg/L
Staphylococcus aureus [5]
  MIC: > 64 mg/L
Staphylococcus aureus [6]
  MIC: > 64 mg/L

## Cc1cc(CN2CCN(C3CCCCC3)CC2)c(C)n1-c1ccc(Cl)cc1
Enterococcus faecalis [1]
  MIC: 128 mg/L (≈ 332 µM)
Enterococcus faecalis [2]
  MIC: 128 mg/L (≈ 332 µM)
Enterococcus faecalis [3]
  MIC: 128 mg/L (≈ 332 µM)
Staphylococcus aureus [4]
  MIC: > 128 mg/L
Staphylococcus aureus [5]
  MIC: 128 mg/L (≈ 332 µM)
Staphylococcus aureus [6]
  MIC: > 128 mg/L

## Cc1c(CNC2CCCCC2)cc(-c2ccc(Cl)cc2)n1-c1ccc(F)cc1
Enterococcus faecalis [1]
  MIC: 4 mg/L (≈ 10.1 µM)
Enterococcus faecalis [2]
  MIC: 4 mg/L (≈ 10.1 µM)
Staphylococcus aureus [7]
  MIC: 8 mg/L (≈ 20.2 µM)
Staphylococcus aureus [8]
  MIC: 8 mg/L (≈ 20.2 µM)
Staphylococcus aureus [9]
  MIC: 8 mg/L (≈ 20.2 µM)
Enterococcus faecalis [3]
  MIC: 4 mg/L (≈ 10.1 µM)
Klebsiella pneumoniae [10]
  MIC: > 128 mg/L
Klebsiella pneumoniae [11]
  MIC: > 128 mg/L
Acinetobacter baumannii [12]
  MIC: 128 mg/L (≈ 322 µM)
Acinetobacter baumannii [13]
  MIC: 64 mg/L (≈ 161 µM)
Pseudomonas aeruginosa [14]
  MIC: > 128 mg/L
Pseudomonas aeruginosa [15]
  MIC: > 128 mg/L
Escherichia coli
  MIC: > 128 mg/L

## COc1ccc(-n2c(-c3ccc(Cl)cc3)cc(CNC3CCCCC3)c2C)cc1
Enterococcus faecalis [1]
  MIC: 8 mg/L (≈ 19.6 µM)
Enterococcus faecalis [2]
  MIC: 8 mg/L (≈ 19.6 µM)
Staphylococcus aureus [7]
  MIC: 16 mg/L (≈ 39.1 µM)
Staphylococcus aureus [8]
  MIC: 16 mg/L (≈ 39.1 µM)
Staphylococcus aureus [9]
  MIC: 16 mg/L (≈ 39.1 µM)
Enterococcus faecalis [3]
  MIC: 8 mg/L (≈ 19.6 µM)
Klebsiella pneumoniae [10]
  MIC: > 128 mg/L
Klebsiella pneumoniae [11]
  MIC: > 128 mg/L
Acinetobacter baumannii [12]
  MIC: > 128 mg/L
Acinetobacter baumannii [13]
  MIC: 128 mg/L (≈ 313 µM)
Pseudomonas aeruginosa [14]
  MIC: > 128 mg/L
Pseudomonas aeruginosa [15]
  MIC: > 128 mg/L
Escherichia coli
  MIC: > 128 mg/L

## Cc1c(CNC2CCCCC2)cc(-c2ccc(F)cc2)n1-c1ccc(Cl)cc1
Enterococcus faecalis [1]
  MIC: 4 mg/L (≈ 10.1 µM)
Enterococcus faecalis [2]
  MIC: 4 mg/L (≈ 10.1 µM)
Staphylococcus aureus [7]
  MIC: 8 mg/L (≈ 20.2 µM)
Staphylococcus aureus [8]
  MIC: 8 mg/L (≈ 20.2 µM)
Staphylococcus aureus [9]
  MIC: 8 mg/L (≈ 20.2 µM)
Enterococcus faecalis [3]
  MIC: 8 mg/L (≈ 20.2 µM)
Klebsiella pneumoniae [10]
  MIC: > 128 mg/L
Klebsiella pneumoniae [11]
  MIC: > 128 mg/L
Acinetobacter baumannii [12]
  MIC: 128 mg/L (≈ 322 µM)
Acinetobacter baumannii [13]
  MIC: 128 mg/L (≈ 322 µM)
Pseudomonas aeruginosa [14]
  MIC: > 128 mg/L
Pseudomonas aeruginosa [15]
  MIC: > 128 mg/L
Escherichia coli
  MIC: > 128 mg/L

## Cc1c(CNC2CCCCCC2)cc(-c2ccc(Cl)cc2)n1-c1ccc(F)cc1
Enterococcus faecalis [1]
  MIC: 2 mg/L (≈ 4.87 µM)
Enterococcus faecalis [2]
  MIC: 4 mg/L (≈ 9.73 µM)
Staphylococcus aureus [7]
  MIC: 4 mg/L (≈ 9.73 µM)
Staphylococcus aureus [8]
  MIC: 8 mg/L (≈ 19.5 µM)
Staphylococcus aureus [9]
  MIC: 4 mg/L (≈ 9.73 µM)
Enterococcus faecalis [3]
  MIC: 4 mg/L (≈ 9.73 µM)
Klebsiella pneumoniae [10]
  MIC: > 128 mg/L
Klebsiella pneumoniae [11]
  MIC: > 128 mg/L
Acinetobacter baumannii [12]
  MIC: 128 mg/L (≈ 311 µM)
Acinetobacter baumannii [13]
  MIC: > 128 mg/L
Pseudomonas aeruginosa [14]
  MIC: > 128 mg/L
Pseudomonas aeruginosa [15]
  MIC: > 128 mg/L
Escherichia coli
  MIC: 128 mg/L (≈ 311 µM)

## Cc1cc(CN2CCN(C3C4CC5CC(C4)CC3C5)CC2)c(C)n1-c1ccc(Cl)cc1 (stereo not drawn)
Enterococcus faecalis [1]
  MIC: 16 mg/L (≈ 36.5 µM)
Enterococcus faecalis [2]
  MIC: 16 mg/L (≈ 36.5 µM)
Enterococcus faecalis [3]
  MIC: 16 mg/L (≈ 36.5 µM)
Staphylococcus aureus [4]
  MIC: 32 mg/L (≈ 73 µM)
Staphylococcus aureus [5]
  MIC: 16 mg/L (≈ 36.5 µM)
Staphylococcus aureus [6]
  MIC: 32 mg/L (≈ 73 µM)

## Cc1cc(CN2CCN(C3C4CC5CC(C4)CC3C5)CC2)c(C)n1-c1ccc(C(C)C)cc1 (stereo not drawn)
Enterococcus faecalis [1]
  MIC: 8 mg/L (≈ 17.9 µM)
Enterococcus faecalis [2]
  MIC: 8 mg/L (≈ 17.9 µM)
Enterococcus faecalis [3]
  MIC: 16 mg/L (≈ 35.9 µM)
Staphylococcus aureus [4]
  MIC: 32 mg/L (≈ 71.8 µM)
Staphylococcus aureus [5]
  MIC: 32 mg/L (≈ 71.8 µM)
Staphylococcus aureus [6]
  MIC: 32 mg/L (≈ 71.8 µM)

## Cc1c(CNC2CCC(O)CC2)cc(-c2ccc(Cl)cc2)n1-c1ccc(Cl)cc1 (stereo not drawn)
Enterococcus faecalis [1]
  MIC: 8 mg/L (≈ 18.6 µM)
Enterococcus faecalis [2]
  MIC: 16 mg/L (≈ 37.3 µM)
Staphylococcus aureus [7]
  MIC: 16 mg/L (≈ 37.3 µM)
Staphylococcus aureus [8]
  MIC: 16 mg/L (≈ 37.3 µM)
Staphylococcus aureus [9]
  MIC: 16 mg/L (≈ 37.3 µM)
Enterococcus faecalis [3]
  MIC: 16 mg/L (≈ 37.3 µM)
Klebsiella pneumoniae [10]
  MIC: > 128 mg/L
Klebsiella pneumoniae [11]
  MIC: > 128 mg/L
Acinetobacter baumannii [12]
  MIC: 128 mg/L (≈ 298 µM)
Acinetobacter baumannii [13]
  MIC: 64 mg/L (≈ 149 µM)
Pseudomonas aeruginosa [14]
  MIC: > 128 mg/L
Pseudomonas aeruginosa [15]
  MIC: > 128 mg/L
Escherichia coli
  MIC: > 128 mg/L
